Values after ≈ are worked out from the molar mass of the structure shown. Active and inactive are the calls of the source. No cut-off for these calls is given here.
Columns and labels:
[1] = Oral bioavailability in rat at 1 mg/kg; type: ADME, organism-based; conditions: in vivo
Method in brief: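 Oral dosing in rats at 1 mg/kg, n = 3 animals; F (%) given as mean, SEM <20% of mean unless stated.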

Brain [2] = assay: Drug level in mouse brain at 1 mg/kg, ip; type: ADME, organism-based; design: dose 1 mg/kg, route intraperitoneal; conditions: in vivo
Method in brief: (§1)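 Mice dosed i.p. at 1 mg/kg; brain and blood sampled 1 h after dosing, concentrations by HPLC-MS; n ≥ 3, SEM <11% of mean unless stated.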

[3] = Protein binding in monkey plasma; type: ADME, cell-free, Macaca mulatta; conditions: rhesus monkey, read-out: PPB (converted)
Rattus norvegicus [4] = assay: Memory enhancing effect in ip dosed adult rat by five trial inhibitory avoidance method; type: functional, organism-based
Rattus norvegicus [5] = assay: Memory enhancing effect in ip dosed adult rat by social recognition memory method; type: functional, organism-based
Method in brief: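 Adult rat explores a juvenile 5 min, separated 2 h, re-exposed 5 min; compound or saline i.p. right after first exposure; investigation ratio (second/first time); ciproxifan 1 mg/kg standard; n ≥ 12, Dunnett's post hoc, P < 0.05; efficacious doses in mg/kg.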

Rattus norvegicus [6] = assay: Memory enhancing effect in ip dosed rat by five trial inhibitory avoidance method at 3 mg/kg; type: functional, organism-based; design: dose 3 mg/kg
[7] = Clearance in rat at 1 mg/kg, iv; type: ADME, organism-based; design: dose 1 mg/kg, route intravenous; conditions: in vivo
[8] = Ratio of drug level in brain to blood in mouse at 1 mg/kg, ip; type: ADME, organism-based; design: dose 1 mg/kg, route intraperitoneal; method in brief: as §1
[9] = Half life in rat at 1 mg/kg, iv; type: ADME, organism-based; design: dose 1 mg/kg, route intravenous; conditions: in vivo
Rattus norvegicus [10] = assay: Volume of distribution in rat at 1 mg/kg, iv; type: ADME, organism-based; design: dose 1 mg/kg, route intravenous; conditions: in vivo
[11] = Protein binding in rat plasma; type: ADME, cell-free; conditions: read-out: PPB (converted)
[12] = Photostability of the UV light irradiated compound; type: ADME
[13] = Ratio of drug level in brain to blood in rat at 1 mg/kg, iv; type: ADME, organism-based; design: dose 1 mg/kg, route intravenous
Method in brief: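 Rats given 1 mg/kg i.v.; brain and plasma concentrations measured 1 h after dosing by HPLC-MS, and the brain-to-plasma ratio was taken from these; n ≥ 3 animals.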

[14] = Protein binding in dog plasma; type: ADME, cell-free, Canis lupus familiaris; conditions: read-out: PPB (converted)
Cytochrome P450 1A2 = molecular target: T1, Cytochrome P450 1A2 (Homo sapiens, UniProt P05177); assay: Inhibition of CYP1A2 at 10 to 20 uM; type: ADME
T1 sequence (P05177 whole entry): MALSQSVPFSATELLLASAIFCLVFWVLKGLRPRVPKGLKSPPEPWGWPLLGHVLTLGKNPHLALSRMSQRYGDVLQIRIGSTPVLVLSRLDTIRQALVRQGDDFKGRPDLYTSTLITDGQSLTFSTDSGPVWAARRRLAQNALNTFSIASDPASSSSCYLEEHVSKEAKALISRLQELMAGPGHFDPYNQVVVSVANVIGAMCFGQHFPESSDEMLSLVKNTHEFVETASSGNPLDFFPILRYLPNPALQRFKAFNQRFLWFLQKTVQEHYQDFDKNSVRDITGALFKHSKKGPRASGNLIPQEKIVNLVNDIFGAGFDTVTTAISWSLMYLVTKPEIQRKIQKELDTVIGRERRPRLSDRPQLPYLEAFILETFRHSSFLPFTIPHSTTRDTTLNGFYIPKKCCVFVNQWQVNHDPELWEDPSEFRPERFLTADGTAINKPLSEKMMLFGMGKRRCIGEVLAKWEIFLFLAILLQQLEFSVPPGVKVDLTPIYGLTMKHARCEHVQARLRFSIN

Cytochrome P450 2A6 = molecular target: T2, Cytochrome P450 2A6 (Homo sapiens, UniProt P11509); assay: Inhibition of CYP2A6 at 10 to 20 uM; type: ADME
T2 sequence (P11509 whole entry): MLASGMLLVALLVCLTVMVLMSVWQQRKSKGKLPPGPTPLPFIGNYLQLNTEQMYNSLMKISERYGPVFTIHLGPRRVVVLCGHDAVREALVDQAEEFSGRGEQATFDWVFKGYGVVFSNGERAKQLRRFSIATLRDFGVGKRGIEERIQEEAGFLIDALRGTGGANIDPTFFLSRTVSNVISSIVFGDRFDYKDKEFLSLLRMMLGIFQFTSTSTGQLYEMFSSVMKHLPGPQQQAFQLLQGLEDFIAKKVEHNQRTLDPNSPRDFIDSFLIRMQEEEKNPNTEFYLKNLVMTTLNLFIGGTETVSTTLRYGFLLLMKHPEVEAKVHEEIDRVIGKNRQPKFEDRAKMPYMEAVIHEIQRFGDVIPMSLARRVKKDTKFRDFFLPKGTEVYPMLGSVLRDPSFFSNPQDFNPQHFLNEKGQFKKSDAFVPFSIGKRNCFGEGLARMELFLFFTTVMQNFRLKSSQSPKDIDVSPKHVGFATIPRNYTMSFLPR

Cytochrome P450 2C9 = Cytochrome P450 2C9 (Homo sapiens, UniProt P11712); assay: Inhibition of CYP2C9 at 10 to 20 uM; type: ADME
Homo sapiens = species: Homo sapiens; assay: Inhibition of human sigma receptor at 10 uM
Cytochrome P450 2D6 = Cytochrome P450 2D6 (Homo sapiens, UniProt P10635); assay: Inhibition of CYP2D6 at 10 to 20 uM; type: ADME
Brain [15] = assay: Drug level in rat brain at 1 mg/kg, iv; type: ADME, organism-based; design: dose 1 mg/kg, route intravenous; conditions: in vivo
Method in brief: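 Rats dosed i.v. at 1 mg/kg; brain concentration measured 1 h post-dose by HPLC-MS; n ≥ 3, SEM <11% of mean unless stated.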

Cytochrome P450 2E1 = Cytochrome P450 2E1 (Homo sapiens, UniProt P05181); assay: Inhibition of CYP2E1 at 10 to 20 uM; type: ADME
[16] = Solubility in water at pH 7; type: physicochemical
Cytochrome P450 2C19 = Cytochrome P450 2C19 (Homo sapiens, UniProt P33261); assay: Inhibition of CYP2C19 at 10 to 20 uM; type: ADME
Cytochrome P450 3A4 = Cytochrome P450 3A4 (Homo sapiens, UniProt P08684); assay: Inhibition of CYP3A4 at 10 to 20 uM; type: ADME
Rattus norvegicus [17] = assay: CNS toxicity assessed as hypoactivity in rat at 2.8 mg/kg; type: organism-based; design: dose 2.8 mg/kg; conditions: in vivo
[18] = Bioavailability in dog; type: ADME, organism-based, Canis lupus familiaris; conditions: in vivo
Plasma [19] = assay: Drug level in rat plasma at 0.1 mg/kg; type: ADME, organism-based; design: dose 0.1 mg/kg; conditions: in vivo
Rattus norvegicus [20] = assay: CNS toxicity assessed as hypoactivity in rat at 9.4 mg/kg; type: organism-based; design: dose 9.4 mg/kg; conditions: in vivo
[21] = molecular target: T3, Adenosine receptor A3 (Homo sapiens) (UniProt P0DMS8); assay: Inhibition of human adenosine A3 receptor at 10 uM
T3 sequence (whole entry): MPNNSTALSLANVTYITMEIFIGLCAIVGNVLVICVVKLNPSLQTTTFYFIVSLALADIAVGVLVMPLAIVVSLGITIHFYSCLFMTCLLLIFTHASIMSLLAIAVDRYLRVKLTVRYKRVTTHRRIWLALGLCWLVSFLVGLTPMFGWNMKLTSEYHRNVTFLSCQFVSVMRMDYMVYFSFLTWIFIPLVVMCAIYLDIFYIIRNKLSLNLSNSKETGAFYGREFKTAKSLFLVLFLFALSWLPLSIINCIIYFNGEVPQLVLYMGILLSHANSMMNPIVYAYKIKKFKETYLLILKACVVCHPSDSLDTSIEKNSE

Plasma [22] = assay: Drug level in rat plasma at 0.3 mg/kg; type: ADME, organism-based; design: dose 0.3 mg/kg; conditions: in vivo
[23] = molecular target: T4, Muscarinic acetylcholine receptor M4 (Homo sapiens) (UniProt P08173); assay: Inhibition of human muscarinic M4 receptor at 10 uM
T4 sequence (whole entry): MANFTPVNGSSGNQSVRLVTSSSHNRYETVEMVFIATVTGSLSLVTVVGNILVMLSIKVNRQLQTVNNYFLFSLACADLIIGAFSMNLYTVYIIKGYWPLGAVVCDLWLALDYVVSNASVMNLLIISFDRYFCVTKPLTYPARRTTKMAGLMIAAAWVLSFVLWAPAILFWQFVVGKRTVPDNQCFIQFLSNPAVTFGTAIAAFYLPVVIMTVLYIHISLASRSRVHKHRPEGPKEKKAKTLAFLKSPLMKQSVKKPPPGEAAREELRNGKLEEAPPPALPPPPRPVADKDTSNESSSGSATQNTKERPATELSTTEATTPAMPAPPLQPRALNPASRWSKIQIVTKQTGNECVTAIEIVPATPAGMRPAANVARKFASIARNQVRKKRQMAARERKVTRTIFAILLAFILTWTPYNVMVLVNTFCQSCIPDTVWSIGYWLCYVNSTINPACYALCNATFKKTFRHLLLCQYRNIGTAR

Rattus norvegicus [24] = assay: CNS toxicity assessed as piloerection in rat at 9.4 mg/kg; type: organism-based; design: dose 9.4 mg/kg; conditions: in vivo
L-type calcium channel = L-type calcium channel (Homo sapiens, UniProt O60840+Q01668+Q13698+Q13936); assay: Inhibition of human L-type calcium channel at 10 uM
Rattus norvegicus [25] = assay: CNS toxicity assessed as piloerection in rat at 2.8 mg/kg; type: organism-based; design: dose 2.8 mg/kg; conditions: in vivo

Sequence of Cytochrome P450 2C9 (P11712 whole entry): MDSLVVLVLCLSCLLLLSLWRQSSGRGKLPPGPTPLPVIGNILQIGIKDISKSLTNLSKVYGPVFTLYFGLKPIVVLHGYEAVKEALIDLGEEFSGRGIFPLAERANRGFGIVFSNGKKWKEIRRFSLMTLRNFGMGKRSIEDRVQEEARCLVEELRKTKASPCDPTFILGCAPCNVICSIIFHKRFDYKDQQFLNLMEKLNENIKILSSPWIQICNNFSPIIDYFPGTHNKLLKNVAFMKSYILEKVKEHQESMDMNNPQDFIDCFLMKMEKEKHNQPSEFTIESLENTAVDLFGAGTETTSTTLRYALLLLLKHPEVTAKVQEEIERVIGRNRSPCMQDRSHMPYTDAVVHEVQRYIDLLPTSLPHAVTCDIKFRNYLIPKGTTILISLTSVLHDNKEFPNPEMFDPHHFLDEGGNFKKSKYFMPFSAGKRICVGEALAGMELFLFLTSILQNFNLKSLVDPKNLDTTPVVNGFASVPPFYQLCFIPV
Sequence of Cytochrome P450 2C19 (P33261 whole entry): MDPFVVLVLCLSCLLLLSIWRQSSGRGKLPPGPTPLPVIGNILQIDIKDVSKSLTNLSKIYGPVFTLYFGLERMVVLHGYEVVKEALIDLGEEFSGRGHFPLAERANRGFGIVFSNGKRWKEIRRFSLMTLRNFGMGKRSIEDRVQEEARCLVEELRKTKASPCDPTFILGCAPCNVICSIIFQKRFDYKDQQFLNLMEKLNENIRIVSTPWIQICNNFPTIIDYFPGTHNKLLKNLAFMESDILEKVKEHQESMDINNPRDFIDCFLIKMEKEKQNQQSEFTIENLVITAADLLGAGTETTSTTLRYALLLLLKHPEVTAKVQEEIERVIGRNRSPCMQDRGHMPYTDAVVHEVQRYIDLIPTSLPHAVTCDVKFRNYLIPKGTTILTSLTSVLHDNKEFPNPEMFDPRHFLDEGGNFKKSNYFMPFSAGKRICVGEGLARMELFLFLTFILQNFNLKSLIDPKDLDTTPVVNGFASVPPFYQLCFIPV
Sequence of Cytochrome P450 2E1 (P05181 whole entry): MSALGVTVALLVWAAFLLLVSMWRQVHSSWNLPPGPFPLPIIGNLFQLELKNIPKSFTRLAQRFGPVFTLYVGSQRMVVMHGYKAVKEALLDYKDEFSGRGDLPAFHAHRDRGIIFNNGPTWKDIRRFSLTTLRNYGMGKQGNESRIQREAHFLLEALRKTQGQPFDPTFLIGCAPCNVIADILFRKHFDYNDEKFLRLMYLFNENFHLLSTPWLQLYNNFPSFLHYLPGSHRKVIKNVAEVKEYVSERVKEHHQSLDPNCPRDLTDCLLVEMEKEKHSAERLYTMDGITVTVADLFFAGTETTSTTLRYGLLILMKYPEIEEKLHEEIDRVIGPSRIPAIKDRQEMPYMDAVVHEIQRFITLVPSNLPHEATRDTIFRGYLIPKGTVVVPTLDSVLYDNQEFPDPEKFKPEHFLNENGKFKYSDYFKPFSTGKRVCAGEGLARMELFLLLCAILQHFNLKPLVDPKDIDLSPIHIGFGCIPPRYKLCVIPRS
Sequence of Cytochrome P450 3A4 (P08684 whole entry): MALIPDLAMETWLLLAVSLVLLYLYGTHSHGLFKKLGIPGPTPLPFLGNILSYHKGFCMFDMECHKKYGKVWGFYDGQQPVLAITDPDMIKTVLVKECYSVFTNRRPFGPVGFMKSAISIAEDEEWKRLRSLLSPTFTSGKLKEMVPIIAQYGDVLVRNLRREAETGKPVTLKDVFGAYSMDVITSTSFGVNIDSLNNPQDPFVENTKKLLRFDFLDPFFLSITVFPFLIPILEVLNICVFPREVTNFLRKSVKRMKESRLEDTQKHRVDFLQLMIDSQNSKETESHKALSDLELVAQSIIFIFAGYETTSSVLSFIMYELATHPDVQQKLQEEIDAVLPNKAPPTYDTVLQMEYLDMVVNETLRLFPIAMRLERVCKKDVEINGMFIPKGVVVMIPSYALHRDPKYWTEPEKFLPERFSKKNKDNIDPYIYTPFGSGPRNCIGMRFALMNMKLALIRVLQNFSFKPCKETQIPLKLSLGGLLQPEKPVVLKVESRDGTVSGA
Sequence of Cytochrome P450 2D6 (P10635 whole entry): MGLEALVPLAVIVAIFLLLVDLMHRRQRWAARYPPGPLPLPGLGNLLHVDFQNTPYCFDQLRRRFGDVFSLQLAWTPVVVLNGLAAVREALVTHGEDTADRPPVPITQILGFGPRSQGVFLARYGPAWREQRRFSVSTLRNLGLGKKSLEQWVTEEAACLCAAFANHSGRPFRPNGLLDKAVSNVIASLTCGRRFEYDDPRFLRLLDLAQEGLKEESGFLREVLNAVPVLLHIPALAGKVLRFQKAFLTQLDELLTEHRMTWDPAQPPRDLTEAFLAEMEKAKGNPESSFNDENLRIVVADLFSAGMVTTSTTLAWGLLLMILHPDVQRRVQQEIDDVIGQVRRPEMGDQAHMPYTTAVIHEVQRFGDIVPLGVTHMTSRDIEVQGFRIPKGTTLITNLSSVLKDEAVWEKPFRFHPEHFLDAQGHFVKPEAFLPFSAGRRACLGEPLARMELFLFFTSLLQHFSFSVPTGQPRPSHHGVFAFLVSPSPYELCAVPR

SMILES | bioavailability [1] | Drug uptake (Brain [2]) | fraction unbound [3] | Activity (Rattus norvegicus [4]) | Activity (Rattus norvegicus [5]) | Activity (Rattus norvegicus [6]) | clearance [7] | Kp [8] | half-life [9] | Vbeta (Rattus norvegicus [10]) | fraction unbound [11] | Kp [13] | fraction unbound [14] | Drug uptake (Brain [15]) | further results
CCOc1ccc(-n2ncc(-c3ccc4cc(CCN5CCC[C@H]5C)ccc4n3)c2C)nn1 | 70% | 3242 ng/g | 0.21 | Active | Active | Active | 8.83 mL/min/kg | 42 | 8.3 h | 7.4 L/kg | 0.11 |  |  |  | 
Cc1nn(C)cc1-c1ccc2cc(CCN3CCC[C@H]3C)ccc2n1 | 58% |  | 0.5 | Active | Active | Active | 61.7 mL/min/kg |  | 1.7 h | 9 L/kg | 0.38 | 1.8 | 0.42 | 425 ng/g | Activity [12]: Not Active; Activity (Cytochrome P450 1A2): Not Active; Activity (Cytochrome P450 2A6): Not Active; Activity (Cytochrome P450 2C9): Not Active; inhibition (Homo sapiens): 86%; Activity (Cytochrome P450 2D6): Not Active; Activity (Cytochrome P450 2E1): Not Active; solubility [16]: 21 mg/mL (≈ 62.8 mM); Activity (Cytochrome P450 2C19): Not Active; Activity (Cytochrome P450 3A4): Not Active; Activity (Rattus norvegicus [17]): Non-toxic; bioavailability [18]: 77%; Cp (Plasma [19]): 2.5 ng/mL; Activity (Rattus norvegicus [20]): Toxic
O=C(c1ccc(OCCCc2c[nH]cn2)cc1)C1CC1 |  |  |  |  | Active |  |  |  |  |  |  |  |  |  | 
Cc1cc2ncc(-c3ccc4cc(CCN5CCC[C@H]5C)ccc4n3)c(C)n2n1 | 90% | 174 ng/g | 0.45 | Active | Active | Active | 14 mL/min/kg | 1.5 | 5.3 h | 6.3 L/kg | 0.3 | 1.6 | 0.4 | 440 ng/g | Activity [12]: Not Active; Activity (Cytochrome P450 1A2): Not Active; Activity (Cytochrome P450 2A6): Not Active; inhibition [21]: 69%; Activity (Cytochrome P450 2C9): Not Active; inhibition (Homo sapiens): 96%; Cp (Plasma [22]): 19.2 ng/mL; inhibition [23]: 74%; Activity (Rattus norvegicus [24]): Toxic; Activity (Cytochrome P450 2D6): Not Active; Activity (Cytochrome P450 2E1): Not Active; inhibition at 10 µM (L-type calcium channel): 63%; solubility [16]: 8.7 mg/mL (≈ 22.6 mM); Activity (Cytochrome P450 2C19): Not Active; Activity (Cytochrome P450 3A4): Not Active; Activity (Rattus norvegicus [25]): Non-toxic; Activity (Rattus norvegicus [17]): Non-toxic; bioavailability [18]: 72%; Activity (Rattus norvegicus [20]): Toxic
Cc1nc2ncccc2cc1-c1ccc2cc(CCN3CCC[C@H]3C)ccc2n1 | 30% |  | 0.5 |  | Active |  | 42.3 mL/min/kg |  | 2 h | 9.2 L/kg | 0.39 | 0.4 | 0.57 | 50 ng/g | 
C[C@@H]1CCCN1CCc1cc2cc(-c3ccc(C#N)cc3)ccc2o1 |  | 1728 ng/g | 0.06 |  |  |  | 25 mL/min/kg |  |  | 11.6 L/kg | 0.06 |  | 0.09 | 3082 ng/g | 
Cc1c(-c2ccc3cc(CCN4CCC[C@H]4C)ccc3n2)cnn1-c1ccccn1 | 75% | 1659 ng/g |  |  |  |  | 19.7 mL/min/kg | 23 | 2.4 h | 4.1 L/kg |  |  |  |  | 
Cc1nc(N2CCCC2)ncc1-c1ccc2cc(CCN3CCC[C@H]3C)ccc2n1 | 98% | 718 ng/g |  |  | Active |  | 24.2 mL/min/kg | 16 | 4 h | 8.5 L/kg |  |  |  |  | 
